Screening results deposited in PubChem BioAssay by several laboratories.
L929 necroptosis – L929 zVAD cell death inhibition. L929 zVAD necroptosis rescue, ATP luminescence, 24 h; with zVAD 60 µM. viability rescue, % at 10 µM. 220,000 tested, 0.38% active;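 active = activation, scaled between plate controls, above about 75%, limit read from the data; inactive = activation under that limit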;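 also: 0% = zVAD with DMSO and 100% = DMSO alone without zVAD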
PfM18AAP inh – PfM18AAP enzyme inhibition; recombinant PfM18AAP, H-Glu-NHMec fluorogenic cleavage; inhibition, % at 7.35 µM; 290,000 tested, 1.2% active; AID 1822;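 active = inhibition above the campaign mean inhibition over all tested compounds plus 3 SD, cut at about 28% in these data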;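 also: 0% = plate median of test compound wells and 100% = 2 mM ZnCl2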
Wee1 stabilizer – human Wee1 degradation inhibition, primary screen | 220,000 tested, 1.2% active | reporter increase, % at 5 µM | P30291 | AID 1321 | HeLa Luc-Wee1K328M stability, luciferase luminescence; 100% = proteasome inhibitor MG132 effect;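 active = activation above the mean of all tested compounds plus 3 SD, set per screening run, cut at about 8.8% in these data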;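 also: cells exposed to compound for 20 h before luminescence read; 0% = DMSO alone and 100% = MG132 at 30 µM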
RBBP9 inhibitor – blocks human serine hydrolase RBBP9 | 220,000 tested, 0.2% active | inhibition, % at 7.94 µM | O75884 | recombinant RBBP9, FP-Rh probe fluorescence polarization;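 active = inhibition above the campaign mean of all tested compounds plus 3 SD, cut at about 14% in these data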;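 also: plate controls were DMSO wells with RBBP9 for no effect and wells lacking RBBP9 protein for full effect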
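Test system – recombinant human RBBP9 · Input – RBBP9 2.5 µM in dispensing solution, pre-mixing · Medium – Tris buffer pH 8.0, NaCl, Pluronic · Schedule – preincubation 30 min plus labeling 45 min at 25 °C · Measured by – fluorescence polarization · Measure – % inhibition · Controls – DMSO and no-protein wells · Replicates – one well per compound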
TNF necrop inh – blocks TNF-alpha induced death of Jurkat FADD-/- cells; AID 463075; 220,000 tested, 0.068% active; Jurkat FADD-/- TNF necroptosis rescue, ATP luminescence, 24 h; 0 = TNF only, 100 = no-TNF cells; activation (protection from cell death), % at 10 µM;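 active = activation, meaning protection from cell death, of at least 50% relative to plate controls; inactive = activation below 50%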;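 also: necroptosis triggered by 40 ng/mL TNF-alpha added together with compound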
p97 inhibitor – human p97 ATPase inhibition. 220,000 tested, 0.42% active. recombinant p97 ATPase, Kinase-Glo ATP luminescence, 3 h. P55072. inhibition, % at 8 µM; in the data active = inhibition above about 15%;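 also: 0% = DMSO vehicle and 100% = wells lacking enzyme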
Target sequence (P55072 whole entry, looked up): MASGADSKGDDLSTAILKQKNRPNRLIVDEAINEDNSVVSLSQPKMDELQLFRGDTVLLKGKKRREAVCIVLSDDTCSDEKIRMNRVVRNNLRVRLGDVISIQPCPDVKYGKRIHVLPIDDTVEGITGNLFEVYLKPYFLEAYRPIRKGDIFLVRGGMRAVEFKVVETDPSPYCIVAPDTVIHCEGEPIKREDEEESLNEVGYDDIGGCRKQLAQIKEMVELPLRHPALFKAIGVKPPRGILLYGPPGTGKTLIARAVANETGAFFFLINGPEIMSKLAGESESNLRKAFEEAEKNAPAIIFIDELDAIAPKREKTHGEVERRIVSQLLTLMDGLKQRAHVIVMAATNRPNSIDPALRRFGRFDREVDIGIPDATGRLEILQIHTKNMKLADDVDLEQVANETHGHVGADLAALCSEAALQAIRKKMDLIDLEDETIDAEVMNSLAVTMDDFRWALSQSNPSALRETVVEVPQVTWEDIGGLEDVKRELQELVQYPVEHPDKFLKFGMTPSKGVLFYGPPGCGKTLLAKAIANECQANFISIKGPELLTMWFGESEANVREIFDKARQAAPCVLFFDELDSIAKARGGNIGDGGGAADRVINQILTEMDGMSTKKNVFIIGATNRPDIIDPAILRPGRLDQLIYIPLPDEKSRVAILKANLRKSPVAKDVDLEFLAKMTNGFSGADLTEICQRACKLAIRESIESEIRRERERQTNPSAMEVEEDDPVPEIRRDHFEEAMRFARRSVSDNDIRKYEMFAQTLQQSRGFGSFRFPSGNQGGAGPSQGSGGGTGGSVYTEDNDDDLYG
zVAD necrop conf – confirmed blocker of zVAD induced death in L929 cells. shares compounds with L929 necroptosis. L929 zVAD-induced necroptosis rescue, ATP luminescence, 24 h. activation (protection from necroptosis), % at 10 µM. 760 tested, 16% active. AID 463117;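 active = mean protection from necroptosis of at least 50% over duplicate tests; inactive = mean protection below 50%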;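 also: 0% = cells with zVAD alone and 100% = vehicle cells without zVAD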
* hit, by the source's call; . = not tested or not shown. Shown are actives, neighbours in structure and some others; about 2.7% of the full set was active somewhere.

SMILES | L929 necroptosis | PfM18AAP inh | Wee1 stabilizer | RBBP9 inhibitor | TNF necrop inh | p97 inhibitor | zVAD necrop conf
CCc1nnc(NC(=O)CSc2nnc3nc(C)cc(C)n23)s1 | . | -2 | . | . | . | . | .
CC1CCCCN1CCNC(=O)c1cc2c(=O)n(C)c3ccccc3c2n1C (centres undefined) | 82* | 8 | 0 | -8 | 7 | -3 | 37
CCC(=O)OCCNc1cc(Sc2nc3ccccc3s2)c2nonc2c1[N+](=O)[O-] | 5 | -28 | -1 | 0 | -26 | 1 | .
CCOc1ccc(S(=O)(=O)N2CCC(C(=O)NCCN3CCOCC3)CC2)cc1C | . | -4 | . | . | . | . | .
C/C(=N\OCC(=O)Nc1ccc2c(c1)OCCO2)c1ccc2c(c1)OCCO2 | 86* | 0 | -2 | -5 | 1 | -8 | 4
CCOc1ccc(/C=C\C(C)=N\O)cc1 | 99* | 2 | 8 | -7 | 8 | 4 | 31
Cc1ccc(NC(=S)NN2CCN(C)CC2)c(C)c1 | 0 | 2 | 2 | -3 | 2 | 0 | .
COc1ccc2nc(NC(=O)C3CCN(S(=O)(=O)c4cccs4)CC3)sc2c1 | 79* | 3 | 2 | -7 | 0 | -3 | 31
CN(C)S(=O)(=O)c1ccc(Cl)c(NC(=O)COC(=O)c2ccc3c(c2)NC(=O)CS3)c1 | 0 | 4 | -1 | -14 | -2 | 1 | .
O=C(Cn1ncc2c([nH]c3ccccc32)c1=O)N1CCN(c2ccccn2)CC1 | . | -6 | . | . | . | . | .
Cc1ccc(C)n1CCN1CCN(C(=O)CC#N)CC1 | 1 | 0 | -3 | 3 | 1 | 5 | .
N#CCc1ccc(NC(=O)/C=C/c2ccc([N+](=O)[O-])o2)cc1 | 85* | -3 | 9.3* | 1 | -13 | 10 | 0
COc1cccc(C(=O)N2CCC(C(=O)NCc3ccco3)CC2)c1 | . | 6 | . | . | . | . | .
CC(C(=O)Nc1ccccc1F)N1C(=O)c2ccccc2C1=O (centres undefined) | 1 | -1 | 6 | -8 | 0 | -1 | .
O=C(Cc1ccc(F)cc1)Nc1cccc(-c2ccc3nncn3n2)c1 | 89* | 0 | -2 | -11 | 5 | 4 | 3
CCCN(CCC)CCNC(=O)c1cc2c(=O)n(C)c3ccccc3c2n1C | 78* | 1 | -1 | -3 | 5 | -2 | 33
COc1ccc(-n2c(SCC(=O)O)nc3sc4c(c3c2=O)CCC4)cc1 | 1 | 4 | 1 | 2 | 1 | 1 | .
CCCNC(=O)C1CCN(S(=O)(=O)c2ccc3[nH]c(=O)ccc3c2)CC1 | . | -1 | . | . | . | . | .
Cc1ccc2c(c1)C(C)CC(C)(C)N2C(=O)NC1CCCCC1 (centres undefined) | 88* | 0 | 0 | -3 | 7 | 5 | 82*
Cc1cc(C(=O)COC(=O)c2ccc(Br)o2)c(C)n1Cc1ccco1 | 0 | 4 | 2 | -5 | -2 | -4 | .
COc1cc(/C=N/Nc2ccc(C(F)(F)F)cn2)ccc1O | 79* | -6 | 1 | -5 | 45 | 2 | 93*
CCCCCCN1CC(C(=O)OCC)C(=O)C1=O (centres undefined) | 0 | 2 | 1 | 1 | 0 | 4 | .
COc1ccc(CC(=O)Nc2ccc(C(=O)Nc3nccs3)cc2)cc1OC | 83* | 6 | -2 | -15 | 14 | -1 | 63*
COc1ccc(C(=O)OCC(=O)NC(=O)NC2CCCC2)c(O)c1 | 77* | -5 | -2 | -5 | 1 | -9 | 10
CNc1nc(C)nc(N/N=C/c2ccccc2)n1 | 76* | 1 | 5 | -14 | 16 | 4 | 1
SMILES | L929 necroptosis | PfM18AAP inh | Wee1 stabilizer | RBBP9 inhibitor | TNF necrop inh | p97 inhibitor | zVAD necrop conf
CC(=O)Nc1ccc(-c2csc(Nc3ncccn3)n2)cc1 | 80* | 8 | 0 | -4 | 4 | 2 | 1
O=C1N=C2N(CCN3CCCCC3)c3ccccc3N2/C1=C\c1ccc([N+](=O)[O-])o1 | 75* | -3 | -1 | -7 | -14 | 0 | 1
COCCCNC(=O)c1cccs1 | 0 | -9 | 1 | -10 | 1 | -1 | .
O=C(Nc1ccc(Cl)cc1)Nc1cnccn1 | 76* | -3 | 0 | -11 | 0 | -1 | 7
CCn1c(NC(=O)c2cccs2)nc2ccccc21 | 81* | 4 | 7 | -8 | 28 | 6 | 3
O=C(CSCc1ccc(F)cc1)NC1CCCC1 | 0 | 2 | 0 | 5 | 20 | 0 | .
O=C(NCc1cccs1)c1ccccc1 | 1 | 6 | -1 | 11 | 4 | -2 | .
Cc1cc(-c2n[nH]c(=S)n2/N=C/C(Cl)=C/c2ccccc2)n[nH]1 | 83* | 8 | -1 | -6 | -4 | 2 | 2
O=C(Nc1ccc(-c2csc(Nc3ccccc3)n2)cc1)c1cccc(C(F)(F)F)c1 | 60 | . | . | . | 6 | . | .
CCn1c2ccccc2c(=O)c2ccccc21 | 80* | 5 | 5 | -7 | 0 | 2 | 2
C/C(=N\NC(=O)c1c(C)nc2ccccn12)c1ccccc1F | . | 2 | . | . | . | . | .
CCOC(=O)c1c(NC(=O)N/N=C/c2ccc(O)c(OC)c2)sc(C(C)=O)c1C | 78* | -9 | 0 | 2 | -13 | 4 | 40
Cc1cc(-c2ccccc2)n2nc(N)nc2n1 | 0 | -7 | 2 | -2 | 1 | 3 | .
O=C(Nc1ccccc1C(=O)N1CCN(Cc2ccccc2)CC1)c1ccccc1 | . | -4 | . | . | . | . | .
CCN(CCCNC(=O)CNC(=O)Cn1cnc2ccccc2c1=O)c1ccccc1 | 3 | 11 | 1 | -8 | 0 | 1 | .
CCC(=O)Nc1cc(=O)[nH]c2nc(-c3ccc(Cl)cc3)nn12 | 0 | 2 | 0 | -7 | 2 | 2 | .
COc1ccc(/C=N/Nc2ccccn2)cc1O | 90* | 9 | -2 | 3 | 60* | 7 | 64*
CN1C(=O)/C(=C\C(=O)c2cccs2)c2ccccc21 | 86* | 21 | 1 | -5 | -9 | -4 | 2
COC(=O)CC1C(=O)NCCN1C(=O)CSc1nc2ccccc2c(=O)n1CC(C)C (centres undefined) | -1 | 2 | 2 | -7 | 0 | 0 | .
Cc1csc(NC(=O)CSc2nccn2C)n1 | . | 1 | . | . | . | . | .
COc1ccc(-c2nnc3sc(C4CCCCC4)nn23)cc1OC | 76* | -3 | -2 | -3 | -3 | -8 | 1
CCOc1ccc(CCNC(=O)CCc2nnc3ccc(N4CCCCC4)nn23)cc1OCC | . | 5 | . | . | . | . | .
